Source: ChEMBL document CHEMBL1126794, “2-(Quinuclidin-3-yl)pyrido[4,3-b]indol-1-ones and isoquinolin-1-ones. Potent conformationally restricted 5-HT3 receptor antagonists” (J Med Chem, 1993)

Tests used:
[1] = molecular target: T1, Serotonin 3 (5-HT3) receptor (Rattus norvegicus, UniProt P35563+Q9JJ16); assay: Binding affinity against 5-hydroxytryptamine 3 (5-HT3) receptor in rat brain cortical membranes using radioligand [3H]quipazine; format: cell membranes
T1 sequence (P35563 whole entry): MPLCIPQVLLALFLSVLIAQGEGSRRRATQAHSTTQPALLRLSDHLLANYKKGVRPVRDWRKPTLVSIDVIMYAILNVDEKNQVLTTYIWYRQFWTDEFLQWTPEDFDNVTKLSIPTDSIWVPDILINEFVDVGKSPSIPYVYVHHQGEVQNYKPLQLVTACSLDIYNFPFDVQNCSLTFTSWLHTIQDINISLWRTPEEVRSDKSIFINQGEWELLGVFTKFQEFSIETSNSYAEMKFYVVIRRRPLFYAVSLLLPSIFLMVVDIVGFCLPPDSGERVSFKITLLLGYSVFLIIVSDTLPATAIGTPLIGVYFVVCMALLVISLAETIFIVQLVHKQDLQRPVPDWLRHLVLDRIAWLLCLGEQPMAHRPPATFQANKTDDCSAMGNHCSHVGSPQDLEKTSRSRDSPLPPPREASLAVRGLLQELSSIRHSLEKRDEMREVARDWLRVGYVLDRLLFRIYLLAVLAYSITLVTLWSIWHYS
T1 sequence (Q9JJ16 whole entry): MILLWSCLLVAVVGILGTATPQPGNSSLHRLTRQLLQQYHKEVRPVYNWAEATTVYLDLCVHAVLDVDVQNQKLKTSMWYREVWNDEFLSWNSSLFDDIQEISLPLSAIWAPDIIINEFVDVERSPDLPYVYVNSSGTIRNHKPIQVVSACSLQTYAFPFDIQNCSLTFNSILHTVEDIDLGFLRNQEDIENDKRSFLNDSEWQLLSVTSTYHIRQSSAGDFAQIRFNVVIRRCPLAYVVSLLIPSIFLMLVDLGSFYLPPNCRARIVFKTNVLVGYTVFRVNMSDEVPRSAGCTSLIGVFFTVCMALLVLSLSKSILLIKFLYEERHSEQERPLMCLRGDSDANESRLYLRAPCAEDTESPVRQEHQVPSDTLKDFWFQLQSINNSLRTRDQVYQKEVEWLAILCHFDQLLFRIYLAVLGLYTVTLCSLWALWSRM
Procedure, shortened: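 Rat cerebral cortex membranes, washed in 50 mM Tris pH 7.4, incubated 45 min at 25 °C in Tris-Krebs buffer pH 7.4 with 0.3–0.7 nM [3H]quipazine plus 0.1 μM paroxetine. Ten test concentrations from 1e-12 to 1e-4 M. Nonspecific binding defined with 1.0 μM racemic zacopride. Filtration, scintillation counting, IC50 by iterative fit, Ki by Cheng-Prusoff. Means of ≥3 determinations, or of two.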

Rattus norvegicus [2] = assay: Potency to inhibit bradycardiac effect measured by Von Bezold-Jarisch assay in 8 anesthetized rats; format: functional; conditions: read-out: ID50 (the source's name)
Procedure, shortened: (§1)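 Male Sprague-Dawley rats, 250–380 g, under urethane (1.5 g/kg ip), with cannulated trachea and femoral veins; heart rate recorded by ECG. Lowest consistent bradycardic dose of 2-methyl-5-HT titrated iv, then given every 12 min. Increasing iv doses given 5 min before each challenge, with saline vehicle group.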

Rattus norvegicus [3] = assay: Potency to inhibit bradycardiac effect measured by Von Bezold-Jarisch assay in 4 anesthetized rats; format: functional; procedure, shortened: as §1
Rattus norvegicus [4] = assay: Potency to inhibit bradycardiac effect measured by Von Bezold-Jarisch assay in 9 anesthetized rats; format: functional; design: ID50: unit not given here; conditions: for ED50: Rattus norvegicus, read-out: ID50 (the source's name); procedure, shortened: as §1
Rattus norvegicus [5] = assay: Potency to inhibit bradycardiac effect measured by Von Bezold-Jarisch assay in 5 anesthetized rats; format: functional; conditions: read-out: ID50 (the source's name); procedure, shortened: as §1
Canis familiaris [6] = assay: Inhibition of emesis induced by peroral administration of cisplatin in 6 dogs at 1.0 mg/kg (p<0.01); format: functional, Canis lupus familiaris; conditions: route oral
Procedure, shortened: (§2)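 Single oral pretreatment in dogs (n = 6) by liquid gelatin capsule, 30 min before iv cisplatin at 3 mg/kg. Number of emetic episodes monitored continuously for 5 h after cisplatin. Significance versus control by Dunnett's t test.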

Mustela putorius furo [7] = assay: Inhibition of emesis induced by peroral administration of cisplatin in 5 ferrets at 0.03 mg/kg; format: functional; conditions: route oral
Canis familiaris [8] = assay: Inhibition of emesis induced by intravenous administration of cisplatin in 6 dogs at 0.01 mg/kg; format: functional, Canis lupus familiaris
Procedure, shortened: (§3)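 Dogs, n = 6 per group, given one iv dose of test compound as an aqueous solution through a jugular vein cannula 30 min before iv cisplatin (3 mg/kg). Emetic episodes counted by continuous observation for 5 h after cisplatin. Results given as mean ± value versus control, with significance by Dunnett's t test.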

Canis familiaris [9] = assay: Inhibition of emesis induced by intravenous administration of cisplatin in 6 dogs at 0.3 mg/kg (p<0.01); format: functional, Canis lupus familiaris; procedure, shortened: as §3
Canis familiaris [10] = assay: Inhibition of emesis induced by peroral administration of cisplatin in 6 dogs at 0.3 mg/kg (p<0.01); format: functional, Canis lupus familiaris; conditions: route oral; procedure, shortened: as §2
Canis familiaris [11] = assay: Inhibition of emesis induced by peroral administration of cisplatin in 6 dogs at 0.01 mg/kg; format: functional, Canis lupus familiaris; conditions: route oral; procedure, shortened: as §2
Canis familiaris [12] = assay: Inhibition of emesis induced by peroral administration of cisplatin in 6 dogs at 0.1 mg/kg; format: functional, Canis lupus familiaris; conditions: route oral; procedure, shortened: as §2
Mustela putorius furo [13] = assay: Inhibition of emesis induced by peroral administration of cisplatin in 5 ferrets at 0.3 mg/kg (p<0.01); format: functional; conditions: route oral
Canis familiaris [14] = assay: Inhibition of emesis induced by intravenous administration of cisplatin in 6 dogs at 1 mg/kg (p<0.01); format: functional, Canis lupus familiaris; procedure, shortened: as §3
Canis familiaris [15] = assay: Inhibition of emesis induced by intravenous administration of cisplatin in 6 dogs at 0.1 mg/kg (p<0.01); format: functional, Canis lupus familiaris; procedure, shortened: as §3
Canis familiaris [16] = assay: Inhibition of emesis induced by peroral administration of cisplatin in 6 dogs at 0.03 mg/kg; format: functional, Canis lupus familiaris; conditions: route oral; procedure, shortened: as §2
Mustela putorius furo [17] = assay: Inhibition of emesis induced by peroral administration of cisplatin in 5 ferrets at 0.1 mg/kg (p<0.01); format: functional; conditions: route oral
Canis familiaris [18] = assay: Inhibition of emesis induced by intravenous administration of cisplatin in 6 dogs at 0.03 mg/kg; format: functional, Canis lupus familiaris; procedure, shortened: as §3

| Structure (SMILES) | Ki [1] [nM] | further results |
| --- | --- | --- |
| Cn1cc(C(=O)N[C@@H]2CN3CCC2CC3)c2ccccc21 | 0.398 |  |
| COc1cc(N)c(Cl)cc1C(=O)N[C@@H]1CN2CCC1CC2 | 0.251 |  |
| Cn1c2ccccc2c2c(=O)n([C@@H]3CN4CCC3CC4)ccc21 |  | ED50 (Rattus norvegicus [2]): 0.13 µg/kg |
| O=C(N[C@@H]1CN2CCC1CC2)c1c2n(c3ccccc13)CCCCC2 | 5.01 |  |
| Cc1c(C(=O)NC2CN3CCC2CC3)c2ccccc2n1C (centres undefined) | 39.8 |  |
| CCc1cccc(C(=O)N[C@@H]2CN3CCC2CC3)c1C | 501 |  |
| Cc1cccc2c(=O)n(C3CN4CCC3CC4)cc(C)c12.Cl (centres undefined) | 1 | ED50 (Rattus norvegicus [2]): 0.25 µg/kg |
| COc1cccc2c1CCN(C1CC3CCC(C1)N3C)C2=O (centres undefined) | 10 |  |
| O=C1c2ccccc2CCN1C1CN2CCC1CC2 (centres undefined) | 10 |  |
| O=c1c2ccccc2c(-c2ccccc2)cn1[C@@H]1CN2CCC1CC2 | 2.51 |  |
| COc1cccc2c(=O)n([C@@H]3CN4CCC3CC4)ccc12.Cl | 0.158 | ED50 (Rattus norvegicus [2]): 0.03 µg/kg |
| Cl.O=c1c2cccc3c2c(cn1[C@H]1CN2CCC1CC2)CCC3 | 7.94 | ID50 (Rattus norvegicus [3]): 2 pKi |
| COc1cccc2c(=O)n(C3CC4CCC(C3)N4C)ccc12 (centres undefined) | 2.51 |  |
| O=c1c2ccccc2ccn1[C@@H]1CN2CCC1CC2 | 3.98 |  |
| O=C(N[C@H]1CN2CCC1CC2)c1c2n(c3ccccc13)CCCC2 | 12.6 |  |
| COc1cccc(C(=O)N[C@@H]2CN3CCC2CC3)c1C | 398 |  |
| O=c1c2cccc3c2c(cn1[C@H]1CN2CCC1CC2)CC3 | 25.1 |  |
| COc1ccc2c3c(cn(C4CN5CCC4CC5)c(=O)c13)CCC2 (centres undefined) | 158 |  |
| COc1cccc2c1CCN(C1CN3CCC1CC3)C2=O (centres undefined) | 0.2 |  |
| CCc1cccc2c(=O)n([C@@H]3CN4CCC3CC4)ccc12.Cl | 0.2 | ED50 (Rattus norvegicus [2]): 0.13 µg/kg |
| Cl.O=c1c2cccc3c2c(cn1[C@@H]1CN2CCC1CC2)CCCC3 | 0.398 | ED50 (Rattus norvegicus [2]): 0.09 µg/kg |
| CCc1cccc2c1CCN(C1CN3CCC1CC3)C2=O.Cl (centres undefined) | 0.2 | ED50 (Rattus norvegicus [2]): 0.18 µg/kg |

| Structure (SMILES) | Ki [1] [nM] | further results |
| --- | --- | --- |
| O=C1c2cccc3c2[C@@H](CCC3)CN1[C@H]1CN2CCC1CC2 | 3.98 |  |
| Cl.O=c1c2cccc3c2c(cn1[C@@H]1CN2CCC1CC2)CCC3 | 0.158 | ID50 (Rattus norvegicus [4]): 0.1 |
| O=C(NC1CN2CCC1CC2)c1c2n(c3ccccc13)CCCC2 (centres undefined) | 2.51 |  |
| O=C1c2cccc3c2[C@H](CCC3)CN1[C@H]1CN2CCC1CC2 | 2.51 |  |
| Cl.O=c1c2cccc3c2c(cn1C1CN2CCC1CC2)CC3 (centres undefined) | 0.631 | ED50 (Rattus norvegicus [4]): 0.18 µg/kg |
| O=c1c2cccc(Cl)c2ccn1[C@@H]1CN2CCC1CC2 | 2.51 |  |
| COc1ccc2c(=O)n([C@@H]3CN4CCC3CC4)cc3c2c1CCC3 | 12.6 |  |
| O=c1c2ccccc2ccn1C1CN2CCC1CC2 (centres undefined) | 10 |  |
| Cc1cccc2c(=O)n(C3CN4CCC3CC4)ccc12.Cl (centres undefined) | 0.631 | ED50 (Rattus norvegicus [2]): 0.1 µg/kg |
| Cc1cccc2c1CCN([C@@H]1CN3CCC1CC3)C2=O.Cl | 0.316 | ED50 (Rattus norvegicus [2]): 0.13 µg/kg |
| Cc1ccccc1C(=O)NC1CN2CCC1CC2 (centres undefined) | 631 |  |
| Cn1cc(C(=O)NC2CN3CCC2CC3)c2ccccc21 (centres undefined) | 2 |  |
| O=C(N[C@@H]1CN2CCC1CC2)c1cccc2c1CCCC2 | 200 |  |
| Cc1cccc(C(=O)N[C@@H]2CN3CCC2CC3)c1C | 158 |  |
| CCCc1cn([C@@H]2CN3CCC2CC3)c(=O)c2ccccc12 | 5.01 |  |
| CN1C2CCC1CC(n1cc3c4c(cccc4c1=O)CCC3)C2 (centres undefined) | 0.794 | ED50 (Rattus norvegicus [2]): 0.65 µg/kg |
| O=c1c2c3ccccc3n3c2c(cn1[C@@H]1CN2CCC1CC2)CCC3 |  | ED50 (Rattus norvegicus [4]): 0.05 µg/kg |
| O=c1c2c3ccccc3n3c2c(cn1[C@H]1CN2CCC1CC2)CCC3 |  | ED50 (Rattus norvegicus [5]): > 2.41 µg/kg |
| O=C1c2cccc3c2[C@@H](CCC3)CN1C1CN2CCC1CC2 (mixture of isomers) | 0.316 |  |
| COc1cc(N)c(Cl)cc1C(=O)N[C@H]1CN2CCC1CC2 [(R)ZACOPRIDE] | 3.16 |  |
| Cc1nccn1CC1CCc2c(c3ccccc3n2C)C1=O (centres undefined) [ONDANSETRON] |  | ED50 (Rattus norvegicus [4]): 2.6 µg/kg; No. of emetic episodes (Canis familiaris [6]): 2; No. of emetic episodes (Mustela putorius furo [7]): 11.2; No. of emetic episodes (Canis familiaris [8]): 13.33; No. of emetic episodes (Canis familiaris [9]): 1; No. of emetic episodes (Canis familiaris [10]): 3.17; No. of emetic episodes (Canis familiaris [11]): 12.67; No. of emetic episodes (Canis familiaris [12]): 10.5; No. of emetic episodes (Mustela putorius furo [13]): 4.2; No. of emetic episodes (Canis familiaris [14]): 1.17; No. of emetic episodes (Canis familiaris [15]): 4.83; No. of emetic episodes (Canis familiaris [16]): 18.33; No. of emetic episodes (Mustela putorius furo [17]): 2.2; No. of emetic episodes (Canis familiaris [18]): 8.33 |
| CN1[C@@H]2CC[C@H]1C[C@@H](OC(=O)c1c[nH]c3ccccc13)C2 [TROPISETRON] | 2 | ED50 (Rattus norvegicus [2]): 0.4 µg/kg |
